High-throughput results (PubChem)
The list is not random: actives were taken first. Their share in the collection is about 0.96%.
T cell modulator – modulators of CD8 T cell-vesicle binding, primary screen, mouse 2C CD8+ T cells, flow cytometry. 2C CD8+ T cell-vesicle binding; stronger effect = lower value. response (vesicle binding), % at 7 µM. 330,000 compounds, 0.068% hits. AID 2052, 2009;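 active = response, share of CD8 T cells binding vesicles, and their 90th percentile fluorescence all below set limits, cut at about 80% in these data, passing the limit was not always enough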;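 note: values below 100% mean blocked vesicle binding to the CD8+ T cells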
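incubation = binding step 1.5 h, 37 °C, antibody labelling 20 min, ice | test system = 2C mouse CD8+ T cells | read-out basis = percent CD8+ FL2 mean versus row control | controls = Peptide-free naked vesicles (low) and QL9 vesicles with 0.7% DMSO vehicle (high) | detection = flow cytometry of vesicle-bound cells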
LAP4 TOR yeast – modulators of LAP4-GFP expression in yeast, primary screen, S. cerevisiae, multiplex flow cytometry, MLPCN library. AID 2023, 2009. 3 h; median GFP as percent of DMSO wells. GFP response vs DMSO, % at 10 µM. 320,000 compounds, 0.34% hits;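 active = GFP response vs DMSO above a set limit, about the screen mean plus 3 SD, cut at about 150% in these data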
CIT2 TOR yeast – modulators of CIT2-GFP expression in yeast, primary screen, S. cerevisiae, GFP fusion, multiplex flow cytometry, MLPCN library | AID 2029, 2009 | GFP response vs DMSO, % at 10 µM | S. cerevisiae CIT2-GFP strain, 3 h; 100 means same as DMSO wells | 320,000 compounds, 0.065% hits;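 active = GFP response relative to DMSO above a set limit, near the screen mean plus 3 SD, cut at about 150% in these data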;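 note: ratio of well median GFP fluorescence to mean of DMSO wells on the plate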
AGP1 TOR yeast – modulators of AGP1-GFP expression in yeast TOR pathway, primary screen, cell-based, multiplex flow cytometry, S. cerevisiae, MLPCN library | AID 2066, 2009 | 3 h; GFP as percent of DMSO wells | 320,000 compounds, 0.02% hits | GFP response vs DMSO, % at 10 µM;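 active = GFP response relative to DMSO above a set limit, near screen average plus 3 SD, cut at about 150% in these data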;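 note: median GFP channel fluorescence of the gated AGP1 strain per well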
MEP2 TOR yeast – modulators of MEP2-GFP levels in yeast, primary screen, S. cerevisiae, multiplex flow cytometry, MLPCN library | GFP response vs DMSO, % at 10 µM | 330,000 compounds, 0.51% hits | AID 2016, 2009 | S. cerevisiae MEP2-GFP strain, 3 h; 100% = DMSO control level;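 active = GFP response versus DMSO above a set limit, roughly screen mean plus 3 SD, cut at about 180% in these data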;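 note: median GFP fluorescence of the barcode-gated MEP2-GFP cells per well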
RPL19A-GFP yeast – RPL19A-GFP expression modulators in yeast, primary screen, cell-based, S. cerevisiae, multiplex flow cytometry, MLPCN | S. cerevisiae RPL19A-GFP strain, 3 h; stronger effect = lower value | percent response vs DMSO, % at 10 µM | 330,000 compounds, 0.3% hits | AID 2025, 2009;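 active = percent response vs DMSO below 50%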;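 note: median channel GFP fluorescence of the barcoded RPL19A-GFP strain; ratio of sample median GFP to plate DMSO average so 100% = DMSO; lower means less RPL19A-GFP as with rapamycin TOR inhibition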
LAP4-GFP pick2 – LAP4-GFP expression modulators in yeast, confirmation, cell-based, second cherry pick, flow cytometry; shares compounds with LAP4 TOR yeast; S. cerevisiae LAP4-GFP strain, 3 h; GFP response vs DMSO, % at 10 µM; 590 compounds, 20% hits;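 active = GFP signal as percent of the solvent control above about 150%, meaning raised reporter expression, limit read from the data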;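 note: ratio of well median GFP fluorescence to plate DMSO mean so 100% = DMSO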
MEP2 cherry2 – modulators of MEP2-GFP levels in yeast, confirmation, S. cerevisiae, flow cytometry GFP, second cherry picks. 590 compounds, 10% hits. shares compounds with LAP4 TOR yeast. S. cerevisiae MEP2-GFP strain, 3 h. GFP response vs DMSO, % at 10 µM;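 active = GFP signal above 150% of the solvent control wells, that is a rise of more than half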;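 note: median channel GFP fluorescence of all gated yeast cells per well; ratio of median GFP to plate DMSO average so 100% = DMSO level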
RPL19A-GFP pick2 – RPL19A-GFP modulators in TOR pathway yeast, confirmation, cell-based, S. cerevisiae, flow cytometry, second cherry pick; shares compounds with LAP4 TOR yeast; S. cerevisiae RPL19A-GFP strain, 3 h; stronger effect = lower value; 100% means same as DMSO wells; GFP response vs DMSO, % at 10 µM; 590 compounds, 3% hits; AID 2623, 2010;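 active = under 65% GFP response relative to DMSO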;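 note: median GFP channel fluorescence per well over the all cells gate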
CIT2-GFP pick2 – modulators of CIT2-GFP expression in yeast, confirmation, flow cytometry, second cherry pick, single plex. GFP response vs DMSO, % at 10 µM. 590 compounds, 8% hits. S. cerevisiae CIT2-GFP strain, 3 h; DMSO control wells read 100%. shares compounds with LAP4 TOR yeast;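 active = GFP response vs DMSO above about 150%, limit read from the data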;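 note: median green fluorescence per well over all gated yeast cells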
AGP1 GFP CP2 – AGP1-GFP expression modulators, hit retest, confirmation, cell-based, flow cytometry, S. cerevisiae, cherry pick set 2 | shares compounds with LAP4 TOR yeast | S. cerevisiae AGP1-GFP strain, 3 h | percent response vs DMSO, % at 10 µM | 590 tested, under 10 active | AID 2643, 2010;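 active = over 150 percent of DMSO response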;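 note: median GFP channel fluorescence over all cells without mother daughter split; sample median GFP divided by mean DMSO control so 100% equals DMSO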
s288c autofluor – compound autofluorescence in yeast s288c, dose response, artefact control for yeast TOR pathway GFP screen, s288c strain; fluorescence change (kMESF span) at 33 µM; AID 2757, 2010; shares compounds with LAP4 TOR yeast; S. cerevisiae s288c, 520 nm autofluorescence, flow cytometry, 3 h; stronger effect = higher value; zero means same as solvent-only cells; 610 tested, under 10 active;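 active = fluorescence span over the dose series, or activity score, above about 33, limit read from the data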
s288c autofl DR – autofluorescence of compounds in yeast s288c, dose response, artefact control for yeast TOR pathway GFP screen, primary hits, KU SAR, s288c parental. shares compounds with LAP4 TOR yeast. S. cerevisiae s288c parental, compound autofluorescence, flow cytometry, 3 h. 110 tested, under 10 active. fluorescence change (span) at 33 µM;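 active = fluorescence change span, or the activity score built from it, above 25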
TORC1 bypass gr – wild-type yeast growth inhibition sparing TORC1 bypass cells, mechanism study for yeast TOR pathway GFP screen, BY4741 wild type, TORC1 bypass strain; shares compounds with LAP4 TOR yeast; S. cerevisiae BY4741 spot growth rating, 48-72 h; stronger effect = lower value; 120 tested, under 10 active; AID 504456, 2011; growth rating (0-3) at 30 µM;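 active = growth rating at most 1 for wild type yeast while the TORC1 bypass strain still grows fully, rated 3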
* = called active by the depositor; i = inactive; . = not tested or not shown; [ ] = dose if it differs, or a comment.

SMILES | T cell modulator | LAP4 TOR yeast | CIT2 TOR yeast | AGP1 TOR yeast | MEP2 TOR yeast | RPL19A-GFP yeast | LAP4-GFP pick2 | MEP2 cherry2 | RPL19A-GFP pick2 | CIT2-GFP pick2 | AGP1 GFP CP2 | s288c autofluor | others
Nc1nc2ncc(CNc3ccc(C(=O)N[C@@H](CCC(=O)O)C(=O)O)cc3)nc2c(=O)[nH]1 | 199.2 | 100.9 | 108.4 | 102.9 | 108.0 | 101.3 | 102.2 | 103.1 | 99.5 | 97.3 | 101.0 | 0.1
CCOc1ccc(-n2c(SCC(=O)NC)nnc2-c2ccco2)cc1 | 411.3 | 87.4 | 100.8 | 99.0 | 92.2 | 100.0 | . | . | . | . | . | .
Cc1cc(C2CCCCC2)n(O)c(=O)c1 | 962.0 | 191.8* | 60.8 | 84.4 | 91.3 | 99.9 | 187.4* | 120.5 | 104.2 | 73.7 | 113.3 | 0
CCn1c(CSc2n[nH]c(N)n2)nc2cc(C(=O)O)ccc21 | i | 124.6 | 109.1 | 104.2 | 178.4* | 100.8 | 97.1 | 98.2 | 99.8 | 100.7 | 101.3 | .
Nc1nonc1-n1nnc(C(=O)N/N=C/c2cccs2)c1-c1ccc2c(c1)OCO2 | 325.1 | 95.8 | 96.9 | 96.9 | 116.4 | 100.7 | . | . | . | . | . | .
Cc1cc(O)c(C(=O)/C=C/c2cccc([N+](=O)[O-])c2)c(=O)o1 | 152.4 | 128.3 | 103.1 | 111.0 | 89.0 | 92.3 | . | . | . | . | . | .
COc1ccc(Cl)cc1N(CC(=O)Nc1ccccc1C(=O)N1CCOCC1)S(C)(=O)=O | 199.3 | 90.7 | 103.0 | 97.8 | 97.2 | 99.3 | . | . | . | . | . | .
Cc1c(NC(=O)C(C)Sc2n[nH]c(N)n2)c(=O)n(-c2ccccc2)n1C (configuration not stated) | 244.8 | 195.9* | 170.0* | 149.0 | 647.5* | 57.0 | 97.1 | 104.8 | 100.9 | 108.6 | 102.2 | .
CCCCCCCCCCCCCCCC[n+]1cccc2ccccc21 | 460.1 | 39.9 | 26.2 | 6.8 | 53.9 | 11.5* | 154.3* | 138.0 | 81.3 | 100.1 | 95.0 | 0.91
CNC(=O)CSc1nc2ccccc2c(=O)n1CCc1ccccc1 | 202.3 | 102.0 | 105.1 | 102.8 | 111.0 | 104.4 | . | . | . | . | . | .
S=C(Nc1ccc2cn[nH]c2c1)Nc1ccc(Cl)cc1Cl | 293.9 | 101.9 | 95.1 | 102.8 | 97.3 | 96.6 | . | . | . | . | . | .
Cc1cc(Br)c2c(c1)/C(=C/C(=O)c1cccs1)C(=O)N2 | 291.7 | 111.8 | . | 86.9 | 89.5 | 82.1 | . | . | . | . | . | -0.2
C#CCOCCOCCOCCNc1nc(N2CCN(C(=O)CCCCCCCCCCNC(=O)[C@H](CCCCN)n3cc(C)nn3)CC2)nc(N2CCN(C(=O)CCCCCCCCCCNC(=O)[C@H](CCCN=C(N)N)n3cc(C[C@@H](C)CC)nn3)CC2)n1 | 426.0 | 191.5* | 75.7 | 90.0 | 99.2 | 81.2 | 102.2 | 169.4* | 85.4 | 94.6 | 109.1 | 0
Cc1cc(C)cc(N2CC(C(=O)NC3CCCCC3)CC2=O)c1 (configuration not stated) | 252.9 | 84.7 | 92.0 | 92.5 | 95.7 | 98.4 | . | . | . | . | . | .
O=C(C#Cc1ccccc1)c1ccco1 | 639.2 | 152.6* | 76.9 | 100.8 | 128.4 | 87.5 | 155.8* | 164.7* | 85.1 | 127.8 | 118.2 | 0.61
Cc1cc(C)c2c(c1)/C(=C/C(=O)c1ccc(Br)s1)C(=O)N2 | 241.7 | 106.4 | 109.8 | 112.7 | 110.3 | 109.0 | . | . | . | . | . | -0.1
COCO/C=C(\NC(C)=O)c1ccccc1 | 492.2 | 110.5 | 100.2 | 108.1 | 97.8 | 99.1 | . | . | . | . | . | .
Cc1ccc(C(=O)N2CCC3(CC2)Oc2ccc(F)cc2C(=O)C32CC(c3ccccc3)=NO2)s1 (configuration not stated) | 251.0 | 106.4 | 68.5 | 83.0 | 85.2 | 98.1 | . | . | . | . | . | .
COc1ccc(C2CC(c3ccccc3O)=NN2C(=O)c2ccccc2)cc1OC (configuration not stated) | 231.5 | 93.8 | 106.0 | 99.4 | 102.1 | 103.2 | . | . | . | . | . | .
COc1ccc(-c2nc(-c3cccs3)c(-c3cccs3)[nH]2)cc1O | 443.1 | 164.4* | 104.4 | 51.0 | 101.3 | 67.5 | 106.2 | 101.3 | 98.0 | 97.3 | 96.9 | .
COC(CNC(=O)c1ccc2c3c(onc13)-c1ccccc1C2=O)OC | 327.5 | 229.9* | 89.5 | 66.2 | 91.5 | 72.0 | . | . | . | . | . | 5.34
CCCOc1ccc(C(=O)NNC(=S)NC(=O)c2ccccc2)cc1 | 201.0 | 152.5* | 99.9 | 112.8 | 94.3 | 108.0 | . | . | . | . | . | 1
